“And” between values parts separate entries of the source, which are not always exact repeats. Equal values may be shown once.
Test system: HEK-293T
Experiment: Multiplex assay against HEK293T
Type: toxicity, cell-based
Settings: human, number of replicates 2
Outline: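 Per cents of healthy-nucleus cells form the tubulin, mitochondrial-mass and membrane-permeability phenotype values. Live cells were stained at seeding with Hoechst33342, BioTracker Green Microtubule Cytoskeleton Dye, MitoTracker Red and Annexin V Alexa Fluor 680. After compound addition they were imaged on a CQ1 microscope at 37°C and 5% CO2, and CellPathfinder machine-learning gating split them into Hoechst high-intensity objects or normal cells, normal cells into healthy, pyknosed or fragmented nuclei, and pyknosed cells into mitotic or apoptotic.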

[1] = 12 h, 1 µM, compound concentration 1 uM
[2] = 12 h, 10 µM, compound concentration 10 uM
[3] = 24 h, 1 µM, compound concentration 1 uM
[4] = 24 h, 10 µM, compound concentration 10 uM
[5] = 48 h, 1 µM, compound concentration 1 uM
[6] = 48 h, 10 µM, compound concentration 10 uM

## CCn1c(-c2nonc2N)nc2cncc(C(=O)N3CC[C@H](N)C3)c21.Cl
[1]
  Population Apoptotic (%): 31% and 33%
  Population Fragmented Nuclei (%): 2%
  Population Healthy Nuclei (%): 81% and 83%
  Population Hoechst High Intensity Objects (%): 7% and 5%
  Population Membrane Permeable-Phenotype (%): 4% and 1%
  Population Mitochondria Different-Phenotype (%): 10% and 8%
  Population Mitotic Cells (%): 68% and 66%
  Population Normal (%): 92% and 94%
  Population Pyknosed Nuclei (%): 16% and 14%
  Population Tubulin-Different-Phenotype (%): 33% and 38%
  Total Cell Count: 694 and 685
[2]
  Population Apoptotic (%): 21% and 43%
  Population Fragmented Nuclei (%): 2%
  Population Healthy Nuclei (%): 84% and 78%
  Population Hoechst High Intensity Objects (%): 5% and 4%
  Population Membrane Permeable-Phenotype (%): 1% and 0%
  Population Mitochondria Different-Phenotype (%): 12% and 15%
  Population Mitotic Cells (%): 78% and 56%
  Population Normal (%): 94% and 95%
  Population Pyknosed Nuclei (%): 13% and 19%
  Population Tubulin-Different-Phenotype (%): 38% and 31%
  Total Cell Count: 716 and 454
[3]
  Population Apoptotic (%): 46% and 37%
  Population Fragmented Nuclei (%): 3%
  Population Healthy Nuclei (%): 84% and 86%
  Population Hoechst High Intensity Objects (%): 6% and 5%
  Population Membrane Permeable-Phenotype (%): 2%
  Population Mitochondria Different-Phenotype (%): 2% and 3%
  Population Mitotic Cells (%): 53% and 62%
  Population Normal (%): 93% and 94%
  Population Pyknosed Nuclei (%): 11% and 9%
  Population Tubulin-Different-Phenotype (%): 12% and 20%
  Total Cell Count: 994 and 875
[4]
  Population Apoptotic (%): 30% and 53%
  Population Fragmented Nuclei (%): 2% and 1%
  Population Healthy Nuclei (%): 86% and 79%
  Population Hoechst High Intensity Objects (%): 8% and 7%
  Population Membrane Permeable-Phenotype (%): 1%
  Population Mitochondria Different-Phenotype (%): 12% and 16%
  Population Mitotic Cells (%): 69% and 46%
  Population Normal (%): 91% and 92%
  Population Pyknosed Nuclei (%): 10% and 18%
  Population Tubulin-Different-Phenotype (%): 36% and 34%
  Total Cell Count: 751 and 447
[5]
  Population Apoptotic (%): 9% and 19%
  Population Fragmented Nuclei (%): 9% and 8%
  Population Healthy Nuclei (%): 86% and 87%
  Population Hoechst High Intensity Objects (%): 10% and 9%
  Population Membrane Permeable-Phenotype (%): 3%
  Population Mitochondria Different-Phenotype (%): 0%
  Population Mitotic Cells (%): 90% and 80%
  Population Normal (%): 89% and 90%
  Population Pyknosed Nuclei (%): 3% and 4%
  Population Tubulin-Different-Phenotype (%): 11% and 10%
  Total Cell Count: 1942 and 1388
[6]
  Population Apoptotic (%): 51% and 57%
  Population Fragmented Nuclei (%): 7% and 3%
  Population Healthy Nuclei (%): 87% and 84%
  Population Hoechst High Intensity Objects (%): 11%
  Population Membrane Permeable-Phenotype (%): 2% and 1%
  Population Mitochondria Different-Phenotype (%): 4% and 7%
  Population Mitotic Cells (%): 48% and 42%
  Population Normal (%): 88%
  Population Pyknosed Nuclei (%): 5% and 12%
  Population Tubulin-Different-Phenotype (%): 28% and 30%
  Total Cell Count: 917 and 468

## COc1cc(Br)c(S(=O)(=O)Nc2ccc(C(F)(F)F)c(O[C@@H]3CCN(C)C3)c2)cc1OC
[1]
  Population Apoptotic (%): 35% and 41%
  Population Fragmented Nuclei (%): 4% and 3%
  Population Healthy Nuclei (%): 83% and 84%
  Population Hoechst High Intensity Objects (%): 8% and 6%
  Population Membrane Permeable-Phenotype (%): 3% and 4%
  Population Mitochondria Different-Phenotype (%): 14% and 12%
  Population Mitotic Cells (%): 64% and 58%
  Population Normal (%): 91% and 93%
  Population Pyknosed Nuclei (%): 11% and 12%
  Population Tubulin-Different-Phenotype (%): 48% and 41%
  Total Cell Count: 739 and 648
[2]
  Population Apoptotic (%): 60% and 67%
  Population Fragmented Nuclei (%): 5% and 3%
  Population Healthy Nuclei (%): 78%
  Population Hoechst High Intensity Objects (%): 11% and 8%
  Population Membrane Permeable-Phenotype (%): 3% and 5%
  Population Mitochondria Different-Phenotype (%): 31% and 22%
  Population Mitotic Cells (%): 39% and 32%
  Population Normal (%): 88% and 91%
  Population Pyknosed Nuclei (%): 16% and 17%
  Population Tubulin-Different-Phenotype (%): 76% and 59%
  Total Cell Count: 481 and 500
[3]
  Population Apoptotic (%): 38% and 42%
  Population Fragmented Nuclei (%): 4% and 5%
  Population Healthy Nuclei (%): 86%
  Population Hoechst High Intensity Objects (%): 7% and 8%
  Population Membrane Permeable-Phenotype (%): 2% and 3%
  Population Mitochondria Different-Phenotype (%): 2% and 3%
  Population Mitotic Cells (%): 61% and 57%
  Population Normal (%): 92% and 91%
  Population Pyknosed Nuclei (%): 8%
  Population Tubulin-Different-Phenotype (%): 26% and 23%
  Total Cell Count: 1282 and 991
[4]
  Population Apoptotic (%): 59% and 43%
  Population Fragmented Nuclei (%): 9% and 6%
  Population Healthy Nuclei (%): 78% and 83%
  Population Hoechst High Intensity Objects (%): 9% and 8%
  Population Membrane Permeable-Phenotype (%): 1% and 4%
  Population Mitochondria Different-Phenotype (%): 10% and 6%
  Population Mitotic Cells (%): 40% and 56%
  Population Normal (%): 90% and 91%
  Population Pyknosed Nuclei (%): 12% and 9%
  Population Tubulin-Different-Phenotype (%): 51% and 30%
  Total Cell Count: 764 and 718
[5]
  Population Apoptotic (%): 14% and 8%
  Population Fragmented Nuclei (%): 15% and 9%
  Population Healthy Nuclei (%): 82% and 87%
  Population Hoechst High Intensity Objects (%): 9%
  Population Membrane Permeable-Phenotype (%): 4% and 3%
  Population Mitochondria Different-Phenotype (%): 0%
  Population Mitotic Cells (%): 85% and 91%
  Population Normal (%): 90%
  Population Pyknosed Nuclei (%): 2%
  Population Tubulin-Different-Phenotype (%): 13% and 11%
  Total Cell Count: 3360 and 2392
[6]
  Population Apoptotic (%): 25% and 20%
  Population Fragmented Nuclei (%): 13%
  Population Healthy Nuclei (%): 82% and 84%
  Population Hoechst High Intensity Objects (%): 9%
  Population Membrane Permeable-Phenotype (%): 5% and 6%
  Population Mitochondria Different-Phenotype (%): 0%
  Population Mitotic Cells (%): 75% and 80%
  Population Normal (%): 90%
  Population Pyknosed Nuclei (%): 4% and 2%
  Population Tubulin-Different-Phenotype (%): 24% and 13%
  Total Cell Count: 1611 and 1583

## CN(C)CCN(Cc1ccc(-c2ccc(CNCCc3ccccc3)cc2)cc1)C(=O)CCC1CCCC1.Cl.Cl
[1]
  Population Apoptotic (%): 45% and 51%
  Population Fragmented Nuclei (%): 2% and 1%
  Population Healthy Nuclei (%): 87% and 86%
  Population Hoechst High Intensity Objects (%): 6% and 3%
  Population Membrane Permeable-Phenotype (%): 2%
  Population Mitochondria Different-Phenotype (%): 34% and 33%
  Population Mitotic Cells (%): 54% and 48%
  Population Normal (%): 93% and 96%
  Population Pyknosed Nuclei (%): 9% and 11%
  Population Tubulin-Different-Phenotype (%): 86% and 78%
  Total Cell Count: 835 and 591
[2]
  Population Apoptotic (%): 61% and 57%
  Population Fragmented Nuclei (%): 7% and 4%
  Population Healthy Nuclei (%): 43% and 42%
  Population Hoechst High Intensity Objects (%): 28% and 30%
  Population Membrane Permeable-Phenotype (%): 4% and 1%
  Population Mitochondria Different-Phenotype (%): 72% and 73%
  Population Mitotic Cells (%): 38% and 42%
  Population Normal (%): 71% and 69%
  Population Pyknosed Nuclei (%): 48% and 52%
  Population Tubulin-Different-Phenotype (%): 93% and 96%
  Total Cell Count: 396 and 358
[3]
  Population Apoptotic (%): 36%
  Population Fragmented Nuclei (%): 4% and 6%
  Population Healthy Nuclei (%): 89% and 85%
  Population Hoechst High Intensity Objects (%): 6% and 5%
  Population Membrane Permeable-Phenotype (%): 1%
  Population Mitochondria Different-Phenotype (%): 17% and 21%
  Population Mitotic Cells (%): 63%
  Population Normal (%): 93% and 94%
  Population Pyknosed Nuclei (%): 6% and 7%
  Population Tubulin-Different-Phenotype (%): 63% and 61%
  Total Cell Count: 1227 and 899
[4]
  Population Apoptotic (%): 73%
  Population Fragmented Nuclei (%): 5%
  Population Healthy Nuclei (%): 42% and 36%
  Population Hoechst High Intensity Objects (%): 31% and 39%
  Population Membrane Permeable-Phenotype (%): 3% and 1%
  Population Mitochondria Different-Phenotype (%): 80% and 84%
  Population Mitotic Cells (%): 26%
  Population Normal (%): 68% and 60%
  Population Pyknosed Nuclei (%): 51% and 57%
  Population Tubulin-Different-Phenotype (%): 89% and 95%
  Total Cell Count: 357 and 312
[5]
  Population Apoptotic (%): 15% and 20%
  Population Fragmented Nuclei (%): 12% and 9%
  Population Healthy Nuclei (%): 84% and 86%
  Population Hoechst High Intensity Objects (%): 8%
  Population Membrane Permeable-Phenotype (%): 4% and 5%
  Population Mitochondria Different-Phenotype (%): 0% and 2%
  Population Mitotic Cells (%): 84% and 79%
  Population Normal (%): 91%
  Population Pyknosed Nuclei (%): 3% and 4%
  Population Tubulin-Different-Phenotype (%): 21% and 25%
  Total Cell Count: 3014 and 1979
[6]
  Population Apoptotic (%): 88% and 79%
  Population Fragmented Nuclei (%): 9% and 5%
  Population Healthy Nuclei (%): 30% and 28%
  Population Hoechst High Intensity Objects (%): 33% and 40%
  Population Membrane Permeable-Phenotype (%): 1% and 0%
  Population Mitochondria Different-Phenotype (%): 82% and 91%
  Population Mitotic Cells (%): 11% and 20%
  Population Normal (%): 66% and 59%
  Population Pyknosed Nuclei (%): 60% and 65%
  Population Tubulin-Different-Phenotype (%): 84% and 93%
  Total Cell Count: 318 and 281

— ChEMBL document CHEMBL5303300, “EUbOPEN Chemogenomics Library - Multiplex” (2023)
